Measurements: ChEMBL document CHEMBL1124779, “Synthesis and antitumor activity of 1-[[(dialkylamino)alkyl]amino]-4-methyl-5H-pyrido[4,3-b]benzo[e]- and -benzo[g])indoles. A new class of antineoplastic agents” (1990)
≈ marks a conversion by molar mass, not a printed value.

Legend:
[1] = Tested for cytotoxicity in the multiple tumor disk diffusion soft agar assay at the dose of 15 ug/disk against solid tumor PO3; assay type: functional, Mus musculus
Outline: (§1)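 Soft agar disk diffusion: bottom layer 0.8% noble agar, top layer 0.47% noble agar, both in 1:1 CMRL-Fischer medium with 11% horse serum. Top layer seeded with 5×10^3 L1210 cells or 10^6 solid tumor cells (C38, PO3). Drug applied on a dried 6-mm filter-paper disk. Incubation 7-11 days. Inhibition zone measured by inverted microscope, in units (1 unit = 30 μm).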

L1210 [2] = assay: Tested for cytotoxicity in the multiple tumor disk diffusion soft agar assay at the dose of 15 ug/disk against leukemia L1210; range is 300-380; assay type: functional, Mus musculus; outline: as §1
L1210 [3] = assay: Tested for cytotoxicity in the multiple tumor disk diffusion soft agar assay at the dose of 15 ug/disk against leukemia L1210; U = 32 uM; assay type: functional, Mus musculus; outline: as §1
P388 [4] = assay: In vivo T/C (survival time treated/survival time control x 100) was determined against P388 leukemia cells at 20 mg/Kg; assay type: functional, Mus musculus
Outline: (§2)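 B6D2 F1 mice, at least five per group, were inoculated ip on day 0 with 10^6 viable P388 cells (25 mL/kg). Compounds were dissolved in distilled water and given ip (25 mL/kg) daily on days 1–4. Mortality was checked daily, with necropsy of dead animals. T/C×100 was median survival, treated versus control. Survivors beyond 50 days counted as cured and were excluded from the median.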

[5] = Tested for cytotoxicity in the multiple tumor disk diffusion soft agar assay at the dose of 15 ug/disk against solid tumor C38; U = 32 uM; assay type: functional, Mus musculus; outline: as §1
P388 [6] = assay: In vitro cytotoxicity was determined against P388 leukemia cells; assay type: functional; conditions: Mus musculus, read-out: ID50 (the source's name)
Outline: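 P388 cells in exponential growth, RPMI 1640 with 2 mM glutamine, 10 μM 2-mercaptoethanol and 10% FCS, 5% CO2, 37 °C. Cells at 10^5 cells/mL. Drugs in distilled water added on day 0. Cells counted by Coulter counter after 96 h. ID50 (μg/mL, 50% inhibition of proliferation) estimated by regression of concentration/response data.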

P388 [7] = assay: In vivo T/C (survival time treated/survival time control x 100) was determined against P388 leukemia cells at 10 mg/Kg; assay type: functional, Mus musculus; outline: as §2
L1210 [8] = assay: Cytotoxicity in the multiple tumor disk diffusion soft agar assay at the dose of 15 ug/disk against leukemia L1210; assay type: functional, Mus musculus; outline: as §1
[9] = Cytotoxicity in the multiple tumor disk diffusion soft agar assay at the dose of 15 ug/disk against solid tumor PO3; assay type: functional, Mus musculus; outline: as §1
L1210 [10] = assay: Tested for cytotoxicity in the multiple tumor disk diffusion soft agar assay at the dose of 15 ug/disk against leukemia L1210; range is 420-490; assay type: functional, Mus musculus; outline: as §1
[11] = Tested for cytotoxicity in the multiple tumor disk diffusion soft agar assay at the dose of 15 ug/disk against solid tumor C38; range is 550-600; assay type: functional, Mus musculus; outline: as §1
[12] = Cytotoxicity in the multiple tumor disk diffusion soft agar assay at the dose of 15 ug/disk against solid tumor C38.; assay type: functional, Mus musculus; outline: as §1
L1210 [13] = assay: Tested for cytotoxicity in the multiple tumor disk diffusion soft agar assay at the dose of 15 ug/disk against leukemia L1210; range is 450-500; assay type: functional, Mus musculus; outline: as §1
P388 [14] = assay: In vivo T/C (survival time treated/survival time control x 100) was determined against P388 leukemia cells at 40 mg/Kg; assay type: functional, Mus musculus; outline: as §2
[15] = Tested for medium tumor weight of treated /control animals x 100 (% T/C) for murine solid tumor model C26 early stage that is subcutaneously implanted by the intravenous treatment at the dose of 10 mg/kg in 1-4 schedule; assay type: functional, Mus musculus
Outline: (§3)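 sc implant of 1 mm³ tumor fragment. MA 16/C in C3H mice, B16 in C57BL/6 mice, C26 in CD2F1 mice; 10 per group. iv dosing on days 1-4 at 10 mL/kg. Mice weighed daily. Killed day 14 (C26) or day 15 (MA 16/C, B16) and tumors weighed. T/C×100 from median tumor weight, treated vs control. Body weight change taken from day 1 to 7.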

P388 [16] = assay: In vivo T/C (survival time treated/survival time control x 100) was determined against P388 leukemia cells at 5.0 mg/Kg; assay type: functional, Mus musculus; outline: as §2
[17] = Tested for medium tumor weight of treated /control animals x 100 (% T/C) for murine solid tumor model B16 early stage that is subcutaneously implanted by the intravenous treatment at the dose of 5 mg/kg in 1-4 schedule; assay type: functional, Mus musculus; outline: as §3
L1210 [18] = assay: In vivo T/C (survival time treated/survival time control x 100) was determined against L1210 leukemia cells at 10 mg/Kg; assay type: functional, Mus musculus
Outline: (§4)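 B6D2 F1 mice, at least five per group, were inoculated ip on day 0 with 10^5 viable L1210 cells (25 mL/kg). Compounds were dissolved in distilled water and given ip (25 mL/kg) on days 1–4. Deaths were checked daily, with necropsy to separate tumor from toxic death. T/C×100 was median survival of treated over controls. Mice surviving over 50 days counted as cured and were excluded from the median.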

[19] = Tested for medium tumor weight of treated /control animals x 100 (% T/C) for murine solid tumor model 3LL early stage that is subcutaneously implanted by the intravenous treatment at the dose of 10 mg/kg in 1-4 schedule; assay type: functional, Mus musculus
Mus musculus [20] = assay: In vivo total number of survivors was determined against L1210 Leukemia cells out of 8 mouse at 50 day; assay type: functional, Leukemia cell; outline: as §4
[21] = Tested for medium tumor weight of treated /control animals x 100 (% T/C) for murine solid tumor model MA 16/C early stage that is subcutaneously implanted by the intravenous treatment at the dose of 10 mg/kg in 1-4 schedule; assay type: functional, Mus musculus; outline: as §3
[22] = Tested for the change in body weight between day 1 and 14 for murine solid tumor model 3LL advanced stage that is intramuscularly implanted by the intravenous treatment at the dose of 10 mg/kg in 7-10 schedule; conditions: Mus musculus
[23] = Tested for the change in body weight between day1 and 7 for murine solid tumor model MA 16/C early stage that is subcutaneously implanted by the intravenous treatment; assay type: functional, Mus musculus
Outline: (§5)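 Mice given sc 1 mm³ tumor fragment: C26 in CD2F1 mice, MA 16/C in C3H mice (tumors passaged in strain of origin), 10 per group. Drug given iv days 1–4 at 10 mL/kg. Animals weighed daily and watched for toxicity. Body-weight change taken from day 1 to day 7. Killed day 14 (C26) or 15 (MA 16/C).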

[24] = Tested for the change in body weight between day 1 and 7 for murine solid tumor model B16 early stage that is subcutaneously implanted by the intravenous treatment at the dose of 10 mg/kg in 1-4 schedule; assay type: functional; conditions: Mus musculus, dose 5 mg/kg, in the assay text read “5 mg/kg” for “10 mg/kg”; outline: as §3
[25] = Tested for the change in body weight between day 1 and 7 for murine solid tumor model 3LL early stage that is subcutaneously implanted by the intravenous treatment at the dose of 5 mg/kg in 1-4 schedule; assay type: functional, Mus musculus
[26] = Tested for mean number of metastases of treated /control animals x 100 (% T/C) for murine solid tumor model 3LL advanced stage that is intramuscularly implanted by the intravenous treatment at the dose of 10 mg/kg in 7-10 schedule; conditions: Mus musculus
[27] = Tested for the change in body weight between day 1 and 7 for murine solid tumor model C26 early stage that is subcutaneously implanted by the intravenous treatment at the dose of 10 mg/kg in 1-4 schedule; assay type: functional, Mus musculus; outline: as §3
[28] = Tested for cytotoxicity in the multiple tumor disk diffusion soft agar assay at the dose of 15 ug/disk against solid tumor C38; assay type: functional, Mus musculus; outline: as §1
Mus musculus [29] = assay: Tested for the change in body weight between day1 and 7 for murine solid tumor model B16 early stage that is subcutaneously implanted by the intravenous treatment at the dose of 1.25 mg/kg in 1-4 schedule; assay type: functional; outline: as §3
Mus musculus [30] = assay: Tested for mean number of metastases in treated/control animals x 100 (% T/C) for murine solid tumor model 3LL early stage that is intramuscularly implanted by the intravenous treatment at the dose of 2.5 mg/kg in 1-4 schedule
Mus musculus [31] = assay: Tested for medium tumor weight of treated /control animals x 100 (% T/C) for murine solid tumor model C26 early stage that is subcutaneously implanted by the intravenous treatment at the dose of 2.5 mg/kg in 1-4 schedule; assay type: functional; outline: as §3
Mus musculus [32] = assay: Tested for the change in body weight between day1 and 7 for murine solid tumor model MA 16/C early stage that is subcutaneously implanted by the intravenous treatment at the dose of 2.5 mg/kg in 1-4 schedule; assay type: functional; outline: as §5
Mus musculus [33] = assay: Tested for medium tumor weight of treated /control animals x 100 (% T/C) for murine solid tumor model 3LL advanced stage that is subcutaneously implanted by the intravenous treatment at the dose of 2.5 mg/kg in 1-4 schedule; assay type: functional
Mus musculus [34] = assay: Tested for the change in body weight between day1 and 14 for murine solid tumor model 3LL advanced stage that is intramuscularly implanted by the intravenous treatment at the dose of 2.5 mg/kg in 7-10 schedule
Mus musculus [35] = assay: Tested for the change in body weight between day1 and 7 for murine solid tumor model 3LL early stage that is intramuscularly implanted by the intravenous treatment at the dose of 2.5 mg/kg in 1-4 schedule
Mus musculus [36] = assay: Tested for medium tumor weight of treated /control animals x 100 (% T/C) for murine solid tumor model B16 early stage that is subcutaneously implanted by the intravenous treatment at the dose of 1.25 mg/kg in 1-4 schedule; assay type: functional; outline: as §3
Mus musculus [37] = assay: Tested for the change in body weight between day1 and 7 for murine solid tumor model C26 early stage that is subcutaneously implanted by the intravenous treatment at the dose of 2.5 mg/kg in 1-4 schedule; assay type: functional; outline: as §5
Mus musculus [38] = assay: Tested for medium tumor weight of treated /control animals x 100 (% T/C) for murine solid tumor model MA 16/C early stage that is subcutaneously implanted by the intravenous treatment at the dose of 2.5 mg/kg in 1-4 schedule; assay type: functional; outline: as §3

## CCN(CC)CCCNc1ncc(C)c2c1c1ccc3ccccc3c1n2C
[1]
  Cytotoxicity: 200 U
L1210 [2]
  Cytotoxicity: 300 U
L1210 [3]
  Cytotoxicity: 450 U
P388 [4]
  T/C x100: 108
[5]
  Cytotoxicity: 500 U
P388 [6]
  IC50: 0.375 µg/mL (≈ 1 µM)

## Cc1c[nH]c(NCCCN(C)C)c2c3ccc4ccccc4c3nc1-2
P388 [7]
  T/C x100: 115
L1210 [8]
  Cytotoxicity: 500 U
[9]
  Cytotoxicity: 310 U
P388 [6]
  IC50: 0.375 µg/mL (≈ 1.13 µM)
L1210 [10]
  Cytotoxicity: 420 U
[11]
  Cytotoxicity: 550 U

## CCN(CC)CCCNc1ncc(C)c2c1c1c3ccc(OC)cc3ccc1n2C
L1210 [8]
  Cytotoxicity: 400 U
[12]
  Cytotoxicity: 325 U
[9]
  Cytotoxicity: 375 U
L1210 [13]
  Cytotoxicity: 450 U
P388 [14]
  T/C x100: 143
P388 [6]
  IC50: 0.75 µg/mL (≈ 1.85 µM)

## Cc1cnc(NCCCN(C)C)c2c1[nH]c1ccc3cc(O)ccc3c12 [INTOPLICINE]
P388 [7]
  T/C x100: 270
[15]
  T/C: 0%
P388 [16]
  T/C x100: 182
L1210 [8]
  Cytotoxicity: 375 U
[17]
  T/C: 28%
L1210 [18]
  T/C x100: 143
[19]
  T/C: 0%
Mus musculus [20]
  Survivors: 5
[21]
  T/C: 2%
[9]
  Cytotoxicity: 850 U
[22]
  Change in weight: -2.8 g
[23]
  Change in weight: -1.7 g
[24]
  Change in weight: -1.1 g
[25]
  Change in weight: -2.1 g
[26]
  T/C: 34%
[27]
  Change in weight: -1.9 g
[28]
  Cytotoxicity: 700 U
P388 [6]
  IC50: 0.025 µg/mL (≈ 0.0717 µM)

## CCN(CC)CCCNc1nccc2c(C)c3[nH]c4ccc(OC)cc4c3c(C)c12 [RETELLIPTINE]
Mus musculus [29]
  Change in weight: 1 g
Mus musculus [30]
  T/C: 0%
Mus musculus [31]
  T/C: 0%
Mus musculus [32]
  Change in weight: -2.2 g
Mus musculus [33]
  T/C: 40%
Mus musculus [20]
  Survivors: 3
Mus musculus [34]
  Change in weight: 0 g
Mus musculus [35]
  Change in weight: -1.4 g
Mus musculus [36]
  T/C: 26%
Mus musculus [37]
  Change in weight: -2.1 g
Mus musculus [38]
  T/C: 4%
